Bioassay records from PubChem.
MLLE-PAM2 inh: blocks PAM2 peptide binding to the PABP1 MLLE domain; GST-MLLE / FITC-PAM2 fluorescence polarization; P11940; AID 588489; inhibition, % at 20 µM; hit rate 0.36% among 360,000; in the data active = inhibition above about 35%, passing the limit was not always enough;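 also: plate controls were DMSO wells with GST-MLLE for no effect and wells lacking GST-MLLE protein for full effect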
VIM-2 inhibitor: inhibitors of Pseudomonas aeruginosa VIM-2 metallo-beta-lactamase; purified VIM-2, nitrocefin hydrolysis, epi-absorbance fluorescence; inhibition, % at 5.6 µM; hit rate 0.89% among 290,000; AID 1527;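 active = inhibition above the mean of all tested compounds plus 3 SD, cutoff set per screening run, cut at about 7.5% in these data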;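 also: red hydrolysis product quenches plate fluorescence so inhibitors raise well fluorescence; 0% = enzyme with DMSO and 100% = DMSO without enzyme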
eIF4H inh: inhibitors of RNA binding by human eIF4H; Q15056; eIF4H fluorescence polarization binding assay; hit rate 0.94% among 290,000; inhibition, % at 35 µM;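 also: calls also rest on retests at 20 µM and on dose response follow-up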
PABP FP inh: PABP-poly(A) binding inhibition; PABP-poly(A) RNA binding, fluorescence polarization; calls only at 35 µM; hit rate 1% among 290,000;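 also: calls also rest on retests at 20 µM and on dose response follow-up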
IMP-1 inhibitor: blocks Pseudomonas aeruginosa IMP-1 metallo-beta-lactamase. purified IMP-1, nitrocefin hydrolysis, epi-absorbance fluorescence. inhibition, % at 5.6 µM. hit rate 0.45% among 290,000. AID 1556;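 active = inhibition above the mean plus 3 SD of all compounds in the same screening run, cut at about 4.5% in these data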;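 also: 0% = IMP-1 with DMSO and 100% = DMSO wells lacking enzyme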
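System: purified recombinant IMP-1 beta-lactamase. Medium: Zinc- and detergent-supplemented HEPES buffer, pH 7.1. Compound: one 5.6 µM dose […]. Schedule: 15 min preincubation plus 25 min reaction at 25 °C. Technique: Epi-absorbance fluorescence, 480 nm excitation, 530 nm emission.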
The depositor's hits bear a star; i = inactive; ? = inconclusive; · = not tested or not shown; + = active, no number; ! = not active in a repeat. Shown are actives, neighbours in structure and some others; about 2.2% of the full set was active somewhere. Unless noted, no rule for the calls is given here.

SMILES	MLLE-PAM2 inh	VIM-2 inhibitor	eIF4H inh	PABP FP inh	IMP-1 inhibitor
O=C(c1ccccc1)N(CCO)Cc1cc2cc3c(cc2[nH]c1=O)OCCO3	57*	-2	-7	?	-3
Cn1c(=O)[nH]c(=O)c2c1nc(NCCCn1ccnc1)n2Cc1ccc(F)cc1	-10	2	-4	i	-4
Cc1ccccc1-c1n[nH]c(=S)n1/N=C/C=C/c1ccco1	0	-1	82*	+	-1
CC1(c2ccc([N+](=O)[O-])cc2)Nc2ccccc2S1 (stereo unspecified)	42*	1	1	i	-1
COc1cccc(N2C(=O)CC(N3CCc4ccccc43)C2=O)c1 (stereo unspecified)	14	-3	-8	i	-2
C=CCn1c(=O)[nH]c2nc3cc(N=CN(C)C)c(C)cc3nc2c1=O	94	5	?	?	2
CC(NS(=O)(=O)c1ccc2c(c1)oc(=O)n2C)c1ccccc1 (stereo unspecified)	6	-1	91	+	-1
COc1ccccc1C(=O)NC(CCSC)C(=O)NCc1ccncc1 (stereo unspecified)	3	·	·	·	·
C=CCNC(=O)/C(C#N)=C/c1ccccc1[N+](=O)[O-]	11	-2	18	i	-1
O=C(C[C@@H]1C/C=C\C[C@H](Cc2ccc(F)cc2)C(=O)OC[C@H]2CCCN2C1=O)N[C@H](CO)Cc1ccccc1	1	·	·	·	·
Nc1cc(-c2cccc(Br)c2)nn1Cc1ccccc1	-1	-1	+	i	-3
N#C/C(=C/c1ccccc1OCc1ccc(F)cc1)c1ccc(C(=O)O)cc1	-89	-1	17	+	-2
O=C(CCCN1C(=O)/C(=C/c2ccco2)SC1=S)Nc1cccc(C(=O)O)c1	-2	0	94*	+	4
CCN(CC)S(=O)(=O)c1cccc(-c2nnc(SCC(=O)c3cc(C)n(C4CC4)c3C)o2)c1	-113	·	70*	+	·
COCc1cccc(-c2csc(C(NC(C)=O)c3cccc(OC)c3)n2)c1 (stereo unspecified)	-3	·	·	·	·
CN(C)C(=O)c1cn(N(C)c2ncc(C(F)(F)F)cc2Cl)c(=O)c2ccccc12	4	-7	-3	i	-3
CC1(C(=O)Nc2ccc3c(c2)OCCO3)CCC(=O)N1CCc1c[nH]c2ccccc12 (stereo unspecified)	7	·	·	·	·
Cc1ccc(-n2nnnc2-c2ccccc2)cc1	10	-2	1	i	-2
CCOC(=O)C1=C(C)NC(C)=C(C(=O)OCC)C1C(=O)OCC(=O)N(C)Cc1ccccc1	-4	·	·	·	·
CC(Nc1nc(-c2ccc(F)cc2)cs1)c1nc2cc(Cl)c(Cl)cc2n1CCCO (stereo unspecified)	-5	·	·	·	·
Cc1nc2ccccc2c2oc(C(=O)N3CCCC(C)C3)cc12 (stereo unspecified)	-8	9.6*	-9	i	-1
Cc1ccc(S(=O)(=O)c2cc3c(=O)n4ccccc4nc3n(Cc3ccco3)c2=N)cc1	-14	4	78*	+	-3
Cc1nc2ccccn2c1-c1csc(Nc2cccc(O)c2)n1	-14	11*	2	i	-3
O=C(O)Cc1csc(-c2ccccc2)n1	3	-1	7.1*	i	-1
CC(CC1C(C#N)=C(N)SC(N)=C1C#N)c1ccccc1 (stereo unspecified)	-65	-2	?	?	5.1*
SMILES	MLLE-PAM2 inh	VIM-2 inhibitor	eIF4H inh	PABP FP inh	IMP-1 inhibitor
Cc1ccc(NC(=O)CSc2nnc(-c3ccco3)c(-c3ccco3)n2)cc1	21	0	100*	+	2
Cc1ccc(CNS(=O)(=O)c2ccc([N+](=O)[O-])cc2)cc1	1	-2	6	i	-3
CCOc1ccc(/C=c2\sc3nc(-c4ccco4)nn3c2=O)cc1OCC	43*	0	33	i	1
C=CCNC(=O)CC1Nc2c3ccccc3nc(=S)n2C1=O (stereo unspecified)	-77	-3	1	i	-3
COc1ccc(N/C=C\C(=O)c2ccc(Br)cc2)cc1OC	-91	-3	71*	i	-3
CCOc1ccc(OCCn2nnc3ccccc3c2=O)cc1	6	0	-10	i	-2
Cc1c(Cl)ccc2c(C(N)=O)cc(-c3ccccn3)nc12	-1	-1	31	i	-3
c1ccc(-c2noc(CN3CCCC(OCc4ccccn4)C3)n2)cc1 (stereo unspecified)	-4	-2	2	i	-2
